From ChEMBL document CHEMBL1137679, “Synthesis and antibacterial activity of some new 2,3-dimethoxy-3-hydroxy-2-(1-phenyl-3-aryl-4-pyrazolyl)chromanones” (2009)
≈ marks a conversion by molar mass, not a printed value. Calls of active or inactive are those of the source. No cut-off for these calls is given here.

Tests used:
Type in all cases: functional
[1] = system: Salmonella enterica subsp. enterica serovar Typhi str. CT18; assay: Antimicrobial activity against Salmonella typhi MTCC 733 after 24 hrs by agar dilution assay; conditions: MTCC 733, 24 h
[2] = system: Pseudomonas aeruginosa; assay: Antimicrobial activity against Pseudomonas aeruginosa MTCC 3541 after 24 hrs by agar dilution assay; conditions: MTCC 3541, 24 h
How it was run: (§1)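 Agar dilution MIC following NCCLS. Cultures streaked on soyabean casein digest agar overnight at 37 °C, suspended to 0.5 McFarland, then diluted 10-fold (1.2 × 10⁷ CFU/ml). DMSO stocks diluted and added to molten Mueller-Hinton agar, final concentrations 64 down to 0.12 by twofold steps. Plates surface-inoculated, incubated 35 °C for 24 h. MIC is lowest concentration with no visible growth.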

[3] = system: Staphylococcus aureus; assay: Antimicrobial activity against Staphylococcus aureus MTCC 3160 at 1 mg/ml after 24 hrs by agar diffusion assay; conditions: MTCC 3160, 24 h, read-out: DIZ
How it was run: (§2)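 Agar well diffusion. 24-h cultures adjusted to 0.5 McFarland (1.5 × 10⁸ CFU/ml), mixed into molten cooled Mueller-Hinton agar (pH 7.4) and poured. 6 mm wells punched, each loaded with 50 µl of 1 mg/ml DMSO solution. DMSO as negative control, antibiotics as positive controls. Plates incubated 35 °C for 24 h. Mean of three replicates.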

[4] = system: Staphylococcus epidermidis; assay: Antimicrobial activity against Staphylococcus epidermidis MTCC 2639 at 1 mg/ml after 24 hrs by agar diffusion assay; conditions: for zone of inhibition at 1000 µg/mL: MTCC 2639, 24 h, read-out: DIZ; how it was run: as §2
[5] = system: Bacillus pumilus; assay: Antimicrobial activity against Bacillus pumilus MTCC 1456 at 1 mg/ml after 24 hrs by agar diffusion assay; conditions: for zone of inhibition at 1000 µg/mL: MTCC 1456, 24 h, read-out: DIZ; how it was run: as §2
[6] = system: Salmonella enterica subsp. enterica serovar Typhi str. CT18; assay: Antimicrobial activity against Salmonella typhi MTCC 733 at 1 mg/ml after 24 hrs by agar diffusion assay; conditions: for zone of inhibition at 1000 µg/mL: MTCC 733, 24 h, read-out: DIZ
How it was run: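 Well diffusion in MHA (pH 7.4) seeded with 24-h culture adjusted to 0.5 McFarland (1.5 × 10⁸ CFU/ml). Wells of 6 mm received 50 µl of 1 mg/ml DMSO solution; DMSO served as negative control. Incubated 35 °C, 24 h. Mean of three replicates.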

[7] = system: Pseudomonas aeruginosa; assay: Antimicrobial activity against Pseudomonas aeruginosa MTCC 3541 at 1 mg/ml after 24 hrs by agar diffusion assay; conditions: for zone of inhibition at 1000 µg/mL: MTCC 3541, 24 h, read-out: DIZ; how it was run: as §2
[8] = system: Staphylococcus aureus; assay: Antimicrobial activity against Staphylococcus aureus MTCC 3160 after 24 hrs by agar dilution assay; conditions: MTCC 3160, 24 h; how it was run: as §1
[9] = system: Staphylococcus epidermidis; assay: Antimicrobial activity against Staphylococcus epidermidis MTCC 2639 after 24 hrs by agar dilution assay; conditions: MTCC 2639, 24 h; how it was run: as §1
[10] = system: Bacillus pumilus; assay: Antimicrobial activity against Bacillus pumilus MTCC 1456 after 24 hrs by agar dilution assay; conditions: MTCC 1456, 24 h; how it was run: as §1

Row | SMILES | MIC [1] [µg/mL] | MIC [2] [µg/mL] | zone of inhibition at 1000 µg/mL [3] [mm] | diameter of the inhibition zone (DIZ) [4] | diameter of the inhibition zone (DIZ) [5] | diameter of the inhibition zone (DIZ) [6] | diameter of the inhibition zone (DIZ) [7] | MIC [8] [µg/mL] | MIC [9] [µg/mL] | MIC [10] [µg/mL] | zone of inhibition at 1000 µg/mL [4] [mm] | zone of inhibition at 1000 µg/mL [5] [mm] | zone of inhibition at 1000 µg/mL [6] [mm] | zone of inhibition at 1000 µg/mL [7] [mm]
1 | COC1(O)C(=O)c2ccccc2OC1(OC)c1cn(-c2ccccc2)nc1-c1ccc(Br)cc1 (centres undefined) | > 64 | > 64 | 10.3 | inactive | inactive | inactive | inactive | 64 (≈ 123 µM) | > 64 | > 64 | – | – | – | –
2 | CO/N=C(\C(=O)N[C@@H]1C(=O)N2C(C(=O)OC(C)OC(C)=O)=C(COC(N)=O)CS[C@H]12)c1ccco1 (some centres undefined) [CEFUROXIME AXETIL] | 8 (≈ 15.7 µM) | > 16 | – | – | – | – | – | 8 (≈ 15.7 µM) | 8 (≈ 15.7 µM) | > 16 | – | – | – | –
3 | N[C@@H](C(=O)N[C@@H]1C(=O)N2C(C(=O)O)=C(Cl)CS[C@H]12)c1ccccc1 [CEFACLOR ANHYDROUS] | 8 (≈ 21.8 µM) | < 16 | – | – | – | – | – | 2 (≈ 5.44 µM) | 2 (≈ 5.44 µM) | 8 (≈ 21.8 µM) | – | – | – | –
4 | COC1(O)C(=O)c2ccccc2OC1(OC)c1cn(-c2ccccc2)nc1-c1ccc(C)cc1 (centres undefined) | > 64 | > 64 | 16.1 | – | inactive | inactive | inactive | 32 (≈ 70.1 µM) | 64 (≈ 140 µM) | > 64 | 12.6 | – | – | –
5 | COC1(O)C(=O)c2ccccc2OC1(OC)c1cn(-c2ccccc2)nc1-c1ccc(F)cc1 (centres undefined) | 8 (≈ 17.4 µM) | 8 (≈ 17.4 µM) | 23 | – | – | – | – | 4 (≈ 8.69 µM) | 64 (≈ 139 µM) | 64 (≈ 139 µM) | 12.1 | 10.1 | 18.2 | 22.2
6 | COC1(O)C(=O)c2ccccc2OC1(OC)c1cn(-c2ccccc2)nc1-c1ccc([N+](=O)[O-])cc1 (centres undefined) | 8 (≈ 16.4 µM) | 16 (≈ 32.8 µM) | 26 | – | – | – | – | 2 (≈ 4.1 µM) | 8 (≈ 16.4 µM) | 32 (≈ 65.6 µM) | 18.5 | 15.8 | 20.6 | 16.6
7 | COC1(O)C(=O)c2ccccc2OC1(OC)c1cn(-c2ccccc2)nc1-c1ccccc1 (centres undefined) | > 64 | > 64 | 18.1 | inactive | inactive | inactive | inactive | 16 (≈ 36.2 µM) | > 64 | > 64 | – | – | – | –
8 | CC(=O)NC[C@H]1CN(c2ccc(N3CCOCC3)c(F)c2)C(=O)O1 [LINEZOLID] | 8 (≈ 23.7 µM) | < 16 | – | – | – | – | – | – | < 16 | 4 (≈ 11.9 µM) | – | – | – | –
9 | COC1(O)C(=O)c2ccccc2OC1(OC)c1cn(-c2ccccc2)nc1-c1ccc(Cl)cc1 (centres undefined) | > 64 | 32 (≈ 67.1 µM) | 20.4 | – | inactive | inactive | – | 8 (≈ 16.8 µM) | 16 (≈ 33.5 µM) | > 64 | 16.7 | – | – | 14.7
10 | COc1ccc(-c2nn(-c3ccccc3)cc2C2(OC)Oc3ccccc3C(=O)C2(O)OC)cc1 (centres undefined) | > 64 | > 64 | 18 | inactive | inactive | inactive | inactive | 16 (≈ 33.9 µM) | > 64 | > 64 | – | – | – | –
